# Assays:
# CYP1A2 = biological target: T1, CYP1A2 (Homo sapiens, UniProt P05177); test: Inhibition of human CYP1A2 using 3-cyano-7-ethoxycoumarin as substrate at 10 uM after 15 mins by fluorimetric analysis; format: ADME; conditions: probe 3-cyano-7-ethoxycoumarin
# T1 sequence (P05177 whole entry): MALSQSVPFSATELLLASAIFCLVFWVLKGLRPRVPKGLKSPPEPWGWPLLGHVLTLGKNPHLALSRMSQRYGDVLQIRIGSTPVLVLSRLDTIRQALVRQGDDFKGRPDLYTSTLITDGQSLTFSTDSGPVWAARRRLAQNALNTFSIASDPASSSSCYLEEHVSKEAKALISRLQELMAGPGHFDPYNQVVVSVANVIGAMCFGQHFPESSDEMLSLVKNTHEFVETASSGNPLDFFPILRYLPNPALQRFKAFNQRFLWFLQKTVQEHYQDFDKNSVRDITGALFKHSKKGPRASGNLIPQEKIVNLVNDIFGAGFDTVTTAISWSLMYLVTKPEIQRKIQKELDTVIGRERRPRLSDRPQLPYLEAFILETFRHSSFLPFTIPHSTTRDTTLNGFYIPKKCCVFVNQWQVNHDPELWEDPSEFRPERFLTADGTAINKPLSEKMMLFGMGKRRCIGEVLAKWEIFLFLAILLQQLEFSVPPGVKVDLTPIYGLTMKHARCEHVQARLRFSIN
# Outline: (§1)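 Test compounds at 10 µM in potassium phosphate buffer pH 7.4 with NADPH regenerating system (final 1.3 mM NADP⁺, 3.3 mM glucose 6-phosphate, 0.4 U/ml G6PDH); reaction started at 37 °C by adding Supersomes isoenzyme plus substrate. Enzyme and substrate amounts: CYP1A2 0.5 pmol, 5 µM CEC; CYP2C19 0.5 pmol, 25 µM CEC; CYP3A4 1 pmol, 50 µM BFC; CYP2D6 1.5 pmol, 1.5 µM AMMC. Stopped with acetonitrile/Tris base; fluorescence read; % inhibition versus enzyme without inhibitor; n≥2, mean.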
# CYP2C19 = CYP2C19 (Homo sapiens, UniProt P33261); test: Inhibition of human CYP2C19 using 3-cyano-7-ethoxycoumarin as substrate at 10 uM after 30 mins by fluorimetric analysis; format: ADME; conditions: probe 3-cyano-7-ethoxycoumarin; outline: as §1
# Sequence of CYP2C19 (P33261 whole entry): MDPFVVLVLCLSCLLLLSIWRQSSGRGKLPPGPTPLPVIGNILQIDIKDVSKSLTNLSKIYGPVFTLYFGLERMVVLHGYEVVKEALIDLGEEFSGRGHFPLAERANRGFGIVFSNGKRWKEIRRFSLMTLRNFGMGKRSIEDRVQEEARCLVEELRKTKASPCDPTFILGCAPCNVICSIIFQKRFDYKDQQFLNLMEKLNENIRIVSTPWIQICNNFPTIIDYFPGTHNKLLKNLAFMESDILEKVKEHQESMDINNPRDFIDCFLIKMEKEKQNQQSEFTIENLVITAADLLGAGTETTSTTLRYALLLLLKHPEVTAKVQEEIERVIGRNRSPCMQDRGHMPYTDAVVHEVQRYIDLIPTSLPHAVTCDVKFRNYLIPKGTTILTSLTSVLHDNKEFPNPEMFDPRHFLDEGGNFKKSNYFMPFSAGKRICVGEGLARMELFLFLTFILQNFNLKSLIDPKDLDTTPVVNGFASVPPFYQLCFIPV
# CYP2D6 = CYP2D6 (Homo sapiens, UniProt P10635); test: Inhibition of human CYP2D6 using 3-[2-(N,N-diethyl-N-methylamino)ethyl]-7-methoxy-4-methylcoumarin as substrate at 10 uM after 30 mins by fluorimetric analysis; format: ADME; outline: as §1
# Sequence of CYP2D6 (P10635 whole entry): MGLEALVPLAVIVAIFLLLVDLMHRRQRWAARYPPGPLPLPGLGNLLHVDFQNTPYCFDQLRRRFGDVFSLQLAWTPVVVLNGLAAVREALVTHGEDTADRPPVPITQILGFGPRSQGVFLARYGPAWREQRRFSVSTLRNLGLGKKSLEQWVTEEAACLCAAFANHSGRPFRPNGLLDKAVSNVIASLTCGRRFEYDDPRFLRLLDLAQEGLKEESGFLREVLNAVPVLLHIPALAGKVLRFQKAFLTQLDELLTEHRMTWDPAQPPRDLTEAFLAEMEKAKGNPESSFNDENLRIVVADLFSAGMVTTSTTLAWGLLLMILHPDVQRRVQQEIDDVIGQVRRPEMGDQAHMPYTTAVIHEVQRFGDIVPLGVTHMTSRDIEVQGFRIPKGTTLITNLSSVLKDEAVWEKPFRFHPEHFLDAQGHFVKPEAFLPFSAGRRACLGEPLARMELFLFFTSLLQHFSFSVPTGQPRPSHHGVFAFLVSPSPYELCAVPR
# CYP3A4 = CYP3A4 (Homo sapiens, UniProt P08684); test: Inhibition of human CYP3A4 using 7-benzyloxy-4-(trifluoromethyl)-coumarin as substrate at 10 uM after 30 mins by fluorimetric analysis; format: ADME; conditions: probe 7-benzyloxy-4-(trifluoromethyl)-coumarin; outline: as §1
# Sequence of CYP3A4 (P08684 whole entry): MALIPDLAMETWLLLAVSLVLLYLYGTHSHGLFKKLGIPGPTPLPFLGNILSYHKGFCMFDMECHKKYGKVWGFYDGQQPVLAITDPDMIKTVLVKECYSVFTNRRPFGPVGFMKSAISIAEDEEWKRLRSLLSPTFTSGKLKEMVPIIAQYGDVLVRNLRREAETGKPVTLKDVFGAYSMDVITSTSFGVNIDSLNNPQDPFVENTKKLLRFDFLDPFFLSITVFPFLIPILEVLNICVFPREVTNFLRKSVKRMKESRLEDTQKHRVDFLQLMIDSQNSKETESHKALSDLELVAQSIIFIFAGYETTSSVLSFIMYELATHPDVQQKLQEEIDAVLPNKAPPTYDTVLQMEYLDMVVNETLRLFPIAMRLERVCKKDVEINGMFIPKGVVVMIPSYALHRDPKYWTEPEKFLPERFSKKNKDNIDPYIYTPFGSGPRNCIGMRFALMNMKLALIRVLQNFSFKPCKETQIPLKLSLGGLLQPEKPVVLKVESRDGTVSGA
# Histone deacetylase 2 [1] = biological target: T2, Histone deacetylase 2 (Homo sapiens, UniProt Q92769); test: Inhibition of recombinant human HDAC2 after 15 mins by fluorescence assay
# T2 sequence (Q92769 whole entry): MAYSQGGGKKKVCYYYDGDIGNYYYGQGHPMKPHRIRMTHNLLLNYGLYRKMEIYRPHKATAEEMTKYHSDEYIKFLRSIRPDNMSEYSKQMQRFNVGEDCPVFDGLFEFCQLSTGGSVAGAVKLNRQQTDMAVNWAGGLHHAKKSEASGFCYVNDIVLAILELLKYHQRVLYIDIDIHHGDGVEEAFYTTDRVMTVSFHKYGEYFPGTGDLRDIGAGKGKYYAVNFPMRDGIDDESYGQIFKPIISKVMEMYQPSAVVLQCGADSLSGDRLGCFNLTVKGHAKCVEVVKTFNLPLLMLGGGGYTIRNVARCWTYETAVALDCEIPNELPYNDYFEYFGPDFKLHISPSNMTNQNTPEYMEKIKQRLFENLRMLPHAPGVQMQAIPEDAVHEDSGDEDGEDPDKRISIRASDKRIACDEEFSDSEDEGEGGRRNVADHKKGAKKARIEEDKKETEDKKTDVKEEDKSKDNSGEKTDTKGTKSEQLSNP
# Outline: (§2)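 Recombinant human HDAC2, 3 or 6 (20, 6 and […] respectively) diluted in assay buffer with inhibitor and 25 µM fluorogenic acetyl-lysine substrate; 15 min at room temperature, then developer 10 min; fluorescence read. Concentration–inhibition data fitted by non-linear regression to give IC50; replicates n≥2, mean shown.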
# Histone deacetylase 3 [2] = biological target: T3, Histone deacetylase 3 (Homo sapiens, UniProt O15379); test: Inhibition of recombinant human HDAC3 after 15 mins by fluorescence assay; outline: as §2
# T3 sequence (O15379 whole entry): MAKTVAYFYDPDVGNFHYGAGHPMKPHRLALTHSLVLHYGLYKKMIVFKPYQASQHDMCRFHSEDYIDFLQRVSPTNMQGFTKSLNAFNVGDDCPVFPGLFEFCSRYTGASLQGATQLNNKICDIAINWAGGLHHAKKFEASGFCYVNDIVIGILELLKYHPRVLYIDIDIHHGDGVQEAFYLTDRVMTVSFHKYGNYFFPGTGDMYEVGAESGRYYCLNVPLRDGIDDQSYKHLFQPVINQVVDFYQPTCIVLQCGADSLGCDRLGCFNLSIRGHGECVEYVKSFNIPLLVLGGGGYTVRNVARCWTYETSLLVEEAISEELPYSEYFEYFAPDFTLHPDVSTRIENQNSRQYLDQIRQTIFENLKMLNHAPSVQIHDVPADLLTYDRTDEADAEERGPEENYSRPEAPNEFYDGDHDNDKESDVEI
# [3] = Metabolic stability in mouse liver microsomes assessed as compound remaining at 1 uM preincubated for 10 mins measured after 30 mins by LC-MS/MS analysis; format: ADME; conditions: for remaining at 0.5 h, 1 µM: liver microsomes, read-out: Stability
# Outline: (§3)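 Compound at 1 µM pre-incubated 10 min at 37 °C in potassium phosphate buffer pH 7.4 with 0.5 mg/mL mouse or human hepatic microsomes. Parent quantified by LC-MS/MS (ESI+, MRM, verapamil internal standard). % remaining = peak area at 30 min / area at 0 min × 100; n≥2, mean.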
# [4] = (§4) Metabolic stability in human liver microsomes assessed as compound remaining at 1 uM preincubated for 10 mins measured after 30 mins by LC-MS/MS analysis; format: ADME; conditions: liver microsomes, read-out: Stability; outline: as §3
# Histone deacetylase = test: Inhibition of HDAC in human HeLa cells nuclear extract using Fluor de lys as substrate after 15 mins by fluorometric analysis; format: cell-based
# K562 = test: Antiproliferative activity against human K562 cells assessed as cell viability after 72 hrs by CellTitre-Glo luminescent assay; format: functional, cell-based
# A549 = test: Antiproliferative activity against human A549 cells assessed as cell viability after 72 hrs by CellTitre-Glo luminescent assay; format: functional, cell-based
# [5] = Antiproliferative activity against human HCT116 cells assessed as cell viability after 72 hrs by CellTitre-Glo luminescent assay; format: functional, cell-based, HCT-116
# Liver microsome = test: as §4; format: ADME; conditions: microsomes, 0.5 h, 1 µM; outline: as §3
# [6] = Solubility of the compound at pH 4.5; format: physicochemical; conditions: buffer
# Histone deacetylase 2 [7] = biological target: T2, Histone deacetylase 2; test: Inhibition of HDAC2 (unknown origin)
# Histone deacetylase 3 [8] = biological target: T3, Histone deacetylase 3; test: Inhibition of HDAC3 (unknown origin)
# [9] = biological target: T4, Protein deacetylase HDAC6 (Homo sapiens, UniProt Q9UBN7); test: Inhibition of HDAC6 (unknown origin)
# T4 sequence (Q9UBN7 whole entry): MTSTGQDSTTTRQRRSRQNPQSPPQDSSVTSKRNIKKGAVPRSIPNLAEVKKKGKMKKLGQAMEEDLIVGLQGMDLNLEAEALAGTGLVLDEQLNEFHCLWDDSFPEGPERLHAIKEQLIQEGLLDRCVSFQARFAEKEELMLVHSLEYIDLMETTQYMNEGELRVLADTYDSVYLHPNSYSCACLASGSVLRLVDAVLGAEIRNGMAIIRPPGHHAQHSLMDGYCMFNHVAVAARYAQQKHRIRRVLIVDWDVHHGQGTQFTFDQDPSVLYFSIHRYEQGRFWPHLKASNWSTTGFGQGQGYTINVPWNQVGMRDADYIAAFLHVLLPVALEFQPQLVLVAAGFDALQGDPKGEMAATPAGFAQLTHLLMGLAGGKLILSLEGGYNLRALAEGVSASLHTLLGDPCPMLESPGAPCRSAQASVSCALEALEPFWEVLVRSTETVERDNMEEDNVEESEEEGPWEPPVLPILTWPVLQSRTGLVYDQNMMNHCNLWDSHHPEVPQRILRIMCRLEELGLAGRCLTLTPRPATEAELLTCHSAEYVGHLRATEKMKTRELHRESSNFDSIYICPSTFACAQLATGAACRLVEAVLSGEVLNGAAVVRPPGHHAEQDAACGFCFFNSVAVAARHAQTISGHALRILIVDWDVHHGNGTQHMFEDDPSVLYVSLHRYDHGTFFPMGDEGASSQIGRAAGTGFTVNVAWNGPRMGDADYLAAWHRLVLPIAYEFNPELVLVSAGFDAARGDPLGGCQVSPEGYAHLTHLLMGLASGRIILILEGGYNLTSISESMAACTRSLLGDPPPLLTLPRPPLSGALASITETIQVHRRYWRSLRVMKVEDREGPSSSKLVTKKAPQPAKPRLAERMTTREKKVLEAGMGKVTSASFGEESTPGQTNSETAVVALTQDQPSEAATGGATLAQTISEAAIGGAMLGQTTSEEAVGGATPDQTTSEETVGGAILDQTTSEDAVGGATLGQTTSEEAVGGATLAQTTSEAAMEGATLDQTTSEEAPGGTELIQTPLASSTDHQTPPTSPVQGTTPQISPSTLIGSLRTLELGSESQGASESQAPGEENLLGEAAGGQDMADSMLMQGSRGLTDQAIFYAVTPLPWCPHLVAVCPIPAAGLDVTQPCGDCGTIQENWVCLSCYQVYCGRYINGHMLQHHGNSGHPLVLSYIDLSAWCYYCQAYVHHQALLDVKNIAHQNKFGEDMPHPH
# [10] = biological target: T4, Protein deacetylase HDAC6; test: Inhibition of recombinant human HDAC6 after 15 mins by fluorescence assay; outline: as §2
Compound,"inhibition at 0.25 h, 10 µM (CYP1A2) [%]","inhibition at 0.5 h, 10 µM (CYP2C19) [%]","inhibition at 0.5 h, 10 µM (CYP2D6) [%]","inhibition at 0.5 h, 10 µM (CYP3A4) [%]","remaining at 0.5 h, 1 µM [3] [%]","remaining at 0.5 h, 1 µM [4] [%]",IC50 (Histone deacetylase) [nM],IC50 (K562; k562) [nM],Stability (Liver microsome) [%],solubility [6] [µM],"IC50 (K562; Homo sapiens, K562, 72 h) [nM]","IC50 (A549; Homo sapiens, A549, 72 h) [nM]","IC50 ([5]; Homo sapiens, HCT-116, 72 h) [nM]",other results
O=C(/C=C/c1ccc2c(c1)C(=O)CC1(CCN(Cc3ccc(F)cc3)CC1)O2)NO,5,61,43,34,47,63,–,–,–,–,–,–,–,IC50 (Histone deacetylase 2 [1]): 320 nM; IC50 (Histone deacetylase 3 [2]): 92 nM
O=C(/C=C/c1ccc2c(c1)C(=O)CC1(CCCN(Cc3ccccc3)CC1)O2)NO (racemic),–,–,–,–,25,19,73,–,–,–,162,371,47,IC50 (Histone deacetylase 2 [7]): 72 nM; IC50 (Histone deacetylase 3 [8]): 30 nM; IC50 [9]: 151 nM
O=C(/C=C/c1ccc2c(c1)C(=O)CC1(CN(Cc3ccccc3)C1)O2)NO,5,40,64,53,44,44,67,–,–,> 500,175,245,76,–
Cn1cc(CN2CC3(CC(=O)c4cc(/C=C/C(=O)NO)ccc4O3)C2)c2ccccc21,8,68,74,84,27,51,62,–,–,> 500,46,242,78,–
O=C(/C=C/c1ccc2c(c1)C(=O)CC1(CCN(CCc3ccccc3)CC1)O2)NO,13,42,41,40,57,66,–,–,–,–,–,–,–,IC50 (Histone deacetylase 2 [1]): 199 nM; IC50 [10]: 138 nM

# Now from value to compound, other results behind:
"inhibition at 0.25 h, 10 µM (CYP1A2) [%]","inhibition at 0.5 h, 10 µM (CYP2C19) [%]","inhibition at 0.5 h, 10 µM (CYP2D6) [%]","inhibition at 0.5 h, 10 µM (CYP3A4) [%]","remaining at 0.5 h, 1 µM [3] [%]","remaining at 0.5 h, 1 µM [4] [%]",IC50 (Histone deacetylase) [nM],IC50 (K562; k562) [nM],Stability (Liver microsome) [%],solubility [6] [µM],"IC50 (K562; Homo sapiens, K562, 72 h) [nM]","IC50 (A549; Homo sapiens, A549, 72 h) [nM]",Compound,"IC50 ([5]; Homo sapiens, HCT-116, 72 h) [nM]",other results
–,–,–,–,–,–,37,130,11,–,–,–,O=C(/C=C/c1ccc2c(c1)C(=O)CC1(CCN(Cc3ccccc3)C1)O2)NO (stereo in doubt; 32j),–,IC50 (A549; a549): 303 nM; IC50 ([5]; hct-116): 71 nM
5,12,14,51,72,42,237,–,–,> 500,56,103,CN1CCCC2(CC(=O)c3cc(/C=C/C(=O)NO)ccc3O2)C1 (racemic),63,–
5,39,70,69,27,–,52,271,24,> 500,–,389,O=C(/C=C/c1ccc2c(c1)C(=O)CC1(CCN(Cc3ccccc3)C1)O2)NO (racemic),72,IC50 (Histone deacetylase 2 [7]): 82 nM; IC50 (Histone deacetylase 3 [8]): 28 nM; IC50 [9]: 123 nM
–,–,–,–,–,–,26,119,23,–,–,–,"O=C(/C=C/c1ccc2c(c1)C(=O)CC1(CCN(Cc3ccccc3)C1)O2)NO (single isomer, unassigned; (-))",–,"IC50 (A549; a549): 332 nM; IC50 ([5]; hct-116): 66 nM; Stability ([3]; microsomes, 0.5 h, 1 µM): 19%"
